Calls of active or inactive are those of the source. The calls are words filed in the database; no cut-off is given here.
How the values were obtained:
[1] = Toxicity in Wistar kyoto rat assessed as swollen gastric cell at 10 mg/kg, ip administered for 14 days by H and E staining based optical microscopic method; format: organism-based; details: in vivo, 336 h
Outline: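 WKY rats, 3 per group, were dosed for 14 days, with the compound at 10 mg/kg per dose and the ibuprofen comparator at 6.1 mg/kg. Rats were anaesthetised with ether and killed by cervical dislocation. Stomach and intestine were sectioned at 5-10 µm, stained with haematoxylin and eosin, and examined by optical microscopy.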

[2] = Toxicity in Wistar kyoto rat assessed as necrosis in renal tubular epithelial cells at 10 mg/kg, ip administered for 14 days by H and E staining based assay; format: organism-based; details: in vivo, 336 h
Outline: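 WKY rats were dosed intraperitoneally at 10 mg/kg daily for 14 days, using the 10% 1,3-propanediol vehicle, with a vehicle control group. Liver and kidney were collected and fixed immediately in 4% glutaraldehyde. Sections were stained with haematoxylin and eosin and scored for structural change under light microscopy.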

[3] = Toxicity in Wistar kyoto rat assessed as swollen glomerular endothelial cells at 10 mg/kg, ip administered for 14 days by TEM assay; format: organism-based; details: in vivo, 336 h
Outline: (§1)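 After 14 days of daily intraperitoneal dosing at 10 mg/kg in WKY rats, with vehicle controls, liver and kidney were fixed in 4% glutaraldehyde. Ultrastructure was examined by transmission electron microscopy at 6000-, 10000- and 20000-fold magnification.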

[4] = Toxicity in Wistar kyoto rat assessed as stromal hyperplasia at 10 mg/kg, ip administered for 14 days by TEM assay; format: organism-based; details: in vivo, 336 h; outline: as §1
[5] = Toxicity in Wistar kyoto rat assessed as a large amount of exudation in glomerulus at 10 mg/kg, ip administered for 14 days by TEM assay; format: organism-based; details: in vivo, 336 h
Outline: (§2)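 WKY rats were given 10 mg·kg⁻¹ intraperitoneally daily for 14 days, with vehicle-treated controls. Liver and kidney were collected and fixed in 4% glutaraldehyde. Tissue was examined after HE staining by light microscopy and by transmission electron microscopy at 6000, 10000 and 20000-fold.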

[6] = Toxicity in Wistar kyoto rat assessed as increase in lipid droplets in cytoplasm in liver tissue at 10 mg/kg, ip administered for 14 days by TEM assay; format: organism-based; details: in vivo, 336 h; outline: as §1
[7] = Toxicity in Wistar kyoto rat assessed as chromatin edge collection in liver tissue at 10 mg/kg, ip administered for 14 days by TEM assay; format: organism-based; details: in vivo, 336 h; outline: as §2
H9c2 = assay: Cytoprotective activity against H2O2-induced toxicity in rat H9c2 cells assessed as reduction in cell de-fromation at 10 to 80 uM pretreated with compound followed by H2O2 addition and measured after 1 to 8 hrs by giemsa staining based microscopic method; format: functional
Outline: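 H9c2 cells were injured with H₂O₂ (400 µM) for 1, 4 or 8 h to give light, medium and heavy damage, in the presence of compound at 10–80 µM. Acetaminophen or ibuprofen served as controls. Viability was measured as mean ± SD of three experiments. SOD and MDA contents were measured as mean ± SD of four experiments. Morphology was assessed by Giemsa staining under light microscopy.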

## CC(C)Cc1ccc(C(C)C(=O)Oc2ccc(C(N)=S)cc2)cc1 (stereo not drawn)
[1]
  Activity: Non-Toxic
[2]
  Activity: Toxic
[3]
  Activity: Toxic
[4]
  Activity: Toxic
[5]
  Activity: Toxic
[6]
  Activity: Toxic
[7]
  Activity: Toxic

## CC(=O)Nc1ccc(OC(=O)CCCCC2CCSS2)cc1 (stereo not drawn)
H9c2
  Activity: Active

Source: ChEMBL document CHEMBL4334422, “Toxicities and beneficial protection of H2S donors based on nonsteroidal anti-inflammatory drugs” (Medchemcomm, 2019)
